Hits are enriched below; roughly 2.2% of the tested compounds scored in any of these assays.
HCT116 PTEN-null = growth suppression of PTEN-null HCT116, primary screen, cell-based, CellTiter-Glo. hit rate 1.2% among 140,000. viability, % at 10 µM. HCT116 PTEN-null viability, 60 h; stronger effect = lower value;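 active = viability at or below a set limit, 4 SD under the median of all tested compounds, cut at about 3.7% in these data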;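 also: PTEN knockout HCT116 line with beta catenin targeted HCT116 as companion control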
Autophagy HCS = autophagy modulators in MEF cells, primary screen, imaging, high-content, MEF GFP-LC3. AID 463193, 2010. calls only at 10 µM (by protocol). MEF GFP-LC3 puncta imaging; test concentration mostly 10 µM. hit rate 0.98% among 190,000;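 active = percentage of spot-positive cells more than 3 SD above its plate mean, without a fluorescence outlier flag or 80% toxicity; inconclusive = no clear call, values can overlap the other calls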;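 also: spot-positive cell cutoff set from DMSO-treated cells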
SDO1 yeast rescue = growth rescue of sdo1-depleted yeast, primary screen, S. cerevisiae, bone marrow failure model | S. cerevisiae sdo1-depleted JHY4D growth rescue, OD600 30 h; stronger effect = higher value; pdr5 snq2 efflux-pump mutant strain | z-score at 10 µM | hit rate 0.21% among 140,000 | AID 817, 2007;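 active = z-score above 3 at both the 24 hr and the 30 hr optical density reads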;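 also: z-score against mean and SD of all compound wells on the same plate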
Dynein cargo inh = inhibitors of GR-EGFP nuclear translocation, primary screen, dynein cargo transport inhibitor project, imaging, high-content, 3617.4 mouse cells; test concentration mostly 20 µM; stimulated with dexamethasone, 1 µM; stronger effect = lower value; z-score, hits read low; hit rate 0.47% among 220,000; AID 1381, 2008;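 active = plate z-score of nuclear minus cytoplasmic receptor signal below a set negative limit, without overly bright fluorescence or cell loss, cut at about -3.5 in these data, passing the limit was not always enough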;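 also: z-score of nuclear minus cytoplasmic ring GR-EGFP intensity difference per well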
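Also added: dexamethasone, 1.0 µM final. Medium: tet-free, stripped-serum medium. Detection: fixed, Hoechst-stained cells imaged at 10x for EGFP. Read-out: nuclear-to-cytoplasmic GR-EGFP distribution per well. Times: induction 48 h, compound 1 h, agonist 30 min.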
bCat KO growth = primary screen for growth suppressors in beta-catenin knockout HCT116 cells (colon tumor, human); HCT116 beta-catenin knockout viability, CellTiter-Glo, 60 h; stronger effect = lower value; viability, % at 10 µM; hit rate 1.5% among 140,000; AID 818, 2007;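 active = viability at or under a set limit, the compound median less 4 SD, cut at about 6% in these data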;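 also: 0% = Hyamine 1622 control at 20 µM and 100% = untreated cell control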
Dynein confirm = dynein cargo transport inhibitors, GR-EGFP translocation, confirmation, imaging, high-content imaging, GR-EGFP cells; shares compounds with Dynein cargo inh; 3617.4 GR-EGFP nuclear translocation imaging, dexamethasone-induced; calls only at 20 µM; hit rate 69% among 1,000;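 active = inhibition of receptor movement into the nucleus at or above a set limit in both runs, with normal cell brightness and cell count; inconclusive = limit reached in only one run, brightness and count normal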;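 also: dexamethasone at 1 µM final in well for 30 min; nuclear minus cytoplasmic GR-EGFP mean intensity difference in channel 2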
* marks the source's active call; other numbers are inactive results; i = inactive; ? = inconclusive; . = no result given; + = active, no number.

SMILES	HCT116 PTEN-null	Autophagy HCS	SDO1 yeast rescue	Dynein cargo inh	bCat KO growth	Dynein confirm
COc1cccc(N(C(=O)CS(=O)CC(=O)Nc2ccc(F)cc2)C(C(=O)NC2CCCCC2)c2cccs2)c1 (centres undefined)	83	i	0.05	0.15	82	.
Cc1ccc(S(=O)(=O)N[C@@H](Cc2ccccc2)C(=O)CCl)cc1	95	i	-2.1	-4.5*	101	i
O=C1c2ccccc2-n2c1nc1ccccc1c2=O	.	i	.	0.37	.	.
O=C(CCl)N1CCN2C(=O)c3ccccc3C12c1ccc(Cl)cc1 (centres undefined)	.	i	.	-4.6*	.	+
O=C(CCl)c1ccc2c(c1)CCN2C(=O)C1CCCCC1	.	i	.	-5.7*	.	+
CC(=O)Nc1sc(/C(C#N)=C/c2ccc(Cl)c(Cl)c2)nc1-c1ccc(C)cc1	80	?	-0.94	-5.9*	82	+
N#CC(C(=O)Nc1ccccc1)=C1Nc2ccccc2N1	80	i	-0.65	0.092	86	.
CCC(=O)Nc1cc(C(=O)O)ccc1Sc1ccc(Cl)cc1	.	i	.	0.59	.	.
COC(=O)c1ccccc1NC(=O)COc1ccc(S(=O)(=O)NC(C)C)cc1	.	i	.	-0.74	.	.
O=C(CC1Sc2ncnn2C1=O)Nc1ccc(Cl)cc1 (centres undefined)	.	i	.	-3.6*	.	i
COCCCNc1c2c3c(cccc3[nH]c1=O)C(=O)c1ccccc1-2	30	?	-0.45	-4.9*	39	+
O=C(O)c1ccc(NC2=C(Cl)C(=O)c3ccccc3C2=O)cc1	.	.	.	-5.2*	.	+
COc1ccc(Nc2nc3ccc(C)cc3cc2C#N)c(OC)c1	87	i	0.17	1.1	74	.
C/C(=N\NC(=O)Cc1ccc(F)cc1)c1ccc(O)cc1	.	i	.	-0.32	.	.
Nc1ccc(O)cc1C(=O)OCC(=O)c1ccc(C2CCCCC2)cc1	77	i	-0.9	-3.5*	72	+
CC1(C)CC(=O)C(C(=O)CCCCC(=O)C2C(=O)CC(C)(C)CC2=O)C(=O)C1	99	i	0.64	-1	101	.
O=C1/C(=C/c2ccc(N3CCCC3)cc2)NC(=S)N1C1CC1	69	+	-1.1	-5	85	+
Cc1[nH]c2ccc(-c3nnc(SCC(=O)c4ccc(F)cc4)o3)cc2c1C	62	i	0.92	-0.46	24	.
CCOC(=O)N1CCc2c(sc(NC(=O)CN3CCN(C)CC3)c2C(=O)Nc2ccccc2)C1	.	i	.	1.1	.	.
COc1ccc(C(=O)c2sc3nc(C)cc(-c4cccs4)c3c2N)cc1OC	75	+	-0.18	-6.5	82	i
O=C(COc1ccc([N+](=O)[O-])cc1)N/N=C/c1cc([N+](=O)[O-])ccc1N1CCOCC1	87	i	0.93	0.29	88	.
Cc1ccc(N2C(=N)/C(=C3/Nc4ccccc4S3)C(c3ccccc3)C2=O)cc1 (centres undefined)	1.8*	+	-2	-3.6*	2.8*	+
Nc1cccc2c1C(=O)N(C(=O)/C=C/c1ccc(F)cc1)C2=O	.	i	.	-4.7*	.	+
CCOC(=O)c1c(NC(=O)CCl)sc(CN(C)C)c1-c1ccccc1	.	i	.	-5.2*	.	+
CCC(=O)Nc1ccc(/C(C)=N/NC(=O)c2c(Br)c(C)nn2C)cc1	66	i	0.15	-0.35	67	.
SMILES	HCT116 PTEN-null	Autophagy HCS	SDO1 yeast rescue	Dynein cargo inh	bCat KO growth	Dynein confirm
COc1ccccc1-[n+]1c(C)cc(/C=C2\Sc3ccccc3N2C)cc1C	.	.	.	-5	.	+
CC(C)N1C/C(=C/c2cccnc2)C(=O)/C(=C/c2cccnc2)C1	58	i	-1.7	-4.2*	52	+
S=c1[nH]nc(-c2cc(-c3ccccc3)n[nH]2)n1/N=C/C(Br)=C/c1ccccc1	.	.	.	-4.3*	.	?
CCCCSc1nc(O)c(Cc2ccccc2)c(=O)[nH]1	99	i	0.05	0.12	99	.
COc1ccc(N/C=C/c2nc(SC)nnc2C)cc1	.	+	.	-4	.	i
O=C(N(c1ccccc1)c1ccccc1)n1ccnc1	103	i	-2	-0.4	88	.
NC(=O)NCc1cccs1	.	i	.	1.1	.	.
CN1/C(=C\C=O)C(C)(C)c2ccccc21	.	i	.	-0.49	.	.
COCCOC(=O)/C(=C\c1cc(C(C)(C)C)c(O)c(C(C)(C)C)c1)C(C)=O	.	.	.	-5.3*	.	+
O=C(NCCCN1CCCC1)c1ccc(CSCc2cccc(Cl)c2)o1	87	i	0.44	-0.58	78	.
CCC(=O)NC(c1ccc(OC)c(OC)c1)c1cc(Cl)c2cccnc2c1O (centres undefined)	.	i	.	1.8	.	.
Cc1nc(COC(=O)c2ccc(CO)cc2)cs1	101	i	-0.87	-0.37	87	.
CCN1CCN(C2=CC3=CC(=C(C#N)C#N)CCC3CC2)CC1 (centres undefined)	.	?	.	-5.2*	.	+
CN1C(=O)C(O)(CC(=O)/C=C\c2ccc3c(c2)OCO3)c2ccccc21 (centres undefined)	.	i	.	-4.6*	.	+
CCN(CC)C(=O)c1cc([N+](=O)[O-])cc2c1-c1ccc([N+](=O)[O-])cc1C2=C(C#N)C#N	.	.	.	-4.9*	.	?
CC(=O)Nc1sc2c(c1C#N)CCC(C)C2 (centres undefined)	.	i	.	-0.23	.	.
COc1ccc2c(c1)c1ccc3c(c1n2C)C(=O)C=CC3=O	.	.	.	-5.8*	.	+
CCC(=O)N1CCN=C1SCc1ccc(Cl)cc1	92	i	0.68	-1.2	89	.
Nc1c(Cl)ncnc1N/N=C/c1ccncc1	.	.	.	-0.007	.	.
COC(=O)c1sc(N)c(C(=O)OC)c1COC(=O)[C@@H](NS(=O)(=O)c1cccc(Cl)c1)C(C)C	49	i	-0.75	-0.43	60	.
O=[N+]([O-])c1ccc(N=NN(CCO)CCO)cc1	91	i	1.4	-0.39	92	.
CCOC(=O)c1c(C)oc2c(F)c(F)c(F)c(F)c2c1=O	7	i	-1.8	-4.6*	9	+
CC(C)N1C/C(=C/c2ccsc2)C(=O)/C(=C/c2ccsc2)C1	1.5*	i	-0.87	-3.8*	2.6*	+
Cc1nn(-c2ccccc2)nc1CNC(=O)C1CCC1	.	.	.	-0.42	.	.
CC1(C)CC(=O)C2=C(C1)OC1=C(C(=O)CC(C)(C)C1)C2c1ccc(O)cc1O	1.8*	i	-0.07	-5.2	2.1*	+
O=C(NC(=C(Cl)Cl)S(=O)(=O)c1ccc(Cl)cc1)c1ccccc1	.	.	.	0.77	.	.
CCC(=O)N1CCN(c2ccc(NC(=O)c3ccc([N+](=O)[O-])o3)cc2)CC1	.	i	.	-4*	.	+
Cc1nc2[nH]c(=S)n(C)c(=O)c2nc1C	101	i	0.98	-1.4	109	.
